# CYP2C19 act = increases human CYP2C19 enzyme activity; 96,000 tested, under 10 active; recombinant CYP2C19, luciferin-H EGE luminescence; active compounds read high; 0 = fully inhibited enzyme, 1 = untreated enzyme; activation factor at 5 µM; P33261;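 active = activation factor of at least 2 at 5 µM in the primary screen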;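 also: 0 = wells with 2.5 mM tranylcypromine and 1 = vehicle-only wells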
# E coli WT exp = blocks growth of wild type E. coli BW25113; OD600 absorbance; growth inhibition, % at 100 µM; 98,000 compounds, 0.15% hits;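 active = growth inhibition above about 50% at one test dose, limit read from the data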;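 also: growth measured after 20 h incubation at 37 °C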
# CYP2C9 activ = activators of human CYP2C9 | P11712 | recombinant CYP2C9, luciferin-H conversion, luminescence; active compounds read high; factor 1 = untreated enzyme, 0 = blocked | activation factor at 5 µM | 96,000 compounds, 1.4% hits | AID 1024;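 active = activation factor of 2 or more for CYP2C9 at a 5 µM dose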;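 also: 0 = sulfaphenazole-blocked wells and 1 = vehicle-only wells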
# Target sequence (P11712 whole entry, looked up): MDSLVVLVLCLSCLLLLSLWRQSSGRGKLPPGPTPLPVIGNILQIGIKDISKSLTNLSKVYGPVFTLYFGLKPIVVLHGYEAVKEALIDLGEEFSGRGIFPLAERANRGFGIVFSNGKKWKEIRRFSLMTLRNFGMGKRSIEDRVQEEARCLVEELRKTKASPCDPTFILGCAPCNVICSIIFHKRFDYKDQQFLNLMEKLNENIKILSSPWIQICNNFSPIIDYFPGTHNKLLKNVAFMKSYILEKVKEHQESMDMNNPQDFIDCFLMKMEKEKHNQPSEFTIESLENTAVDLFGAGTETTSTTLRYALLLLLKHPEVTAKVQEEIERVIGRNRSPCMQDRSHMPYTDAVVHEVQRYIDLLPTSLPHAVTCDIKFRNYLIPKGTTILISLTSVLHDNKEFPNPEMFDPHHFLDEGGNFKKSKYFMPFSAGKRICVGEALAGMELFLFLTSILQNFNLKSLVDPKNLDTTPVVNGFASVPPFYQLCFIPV
# CYP2C9 inh = human CYP2C9 inhibition. AID 777. inhibition, % at 5 µM. P11712. CYP2C9 Supersomes, luciferin-H conversion, luminescence. 96,000 compounds, 20% hits;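 active = blocking of liver enzyme CYP2C9 beyond about 50% at 5 µM, limit read from the data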
# CYP2C19 inhib = inhibitors of human CYP2C19 | 96,000 compounds, 21% hits | CYP2C19 Supersomes, luciferin-H EGE luminescence, 30 min | inhibition, % at 5 µM;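 active = CYP2C19 inhibition above a set limit at 5 µM in the primary screen, cut at about 50% in these data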;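 also: plate controls were negative control wells for no effect and 2.5 mM tranylcypromine positive control for full effect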
# Ecoli tolC = growth inhibitors of E. coli BW25113 tolC mutant; OD615; growth inhibition, % at 10 µM (by protocol); 65,000 compounds, 2.2% hits; AID 573;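 active = growth inhibition at or above a cutoff equal to the mean over every tested compound plus 3 SD, cut at about 60% in these data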;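 also: growth measured after 20 h incubation at 37 °C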
#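 Signal: optical density read at 615 nm; Assay system: E. coli ΔtolC::kan strain BW25113; Times: 20 h incubation with compound, 37 °C; Dosing: 10 µM final, single dose.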
# The depositor's hits bear a star; . = no result shown. This is a sample that favours compounds with a hit; in the whole collection about 29% have one here.
SMILES,CYP2C19 act,E coli WT exp,CYP2C9 activ,CYP2C9 inh,CYP2C19 inhib,Ecoli tolC
COc1cccc(/C(O)=C2/C(=O)C(=O)N(CCCN(C)C)C2c2cccc(Cl)c2)c1 (stereo not given),1.3,.,1.2,-17,-27,0
CCCCS(=O)(=O)c1sc2nc(C)cc(C)c2c1N,0.1,4,2.7*,-165,89*,7
CN(CCNC(=O)C1CCN(S(=O)(=O)N2CCOCC2)CC1)CCc1ccccc1,1,6,0.9,8,-1,-21
Fc1ccc(-c2cc(C(F)(F)F)nc(NCC3CCCO3)n2)cc1 (stereo not given),0.7,0,0.7,26,27,100*
O=S1(=O)N=C(N2CCc3ccccc3C2)c2ccccc21,0.6,6,1.2,-20,40,-11
O=C(NC1(C(F)(F)F)NC(=O)N(Cc2cccnc2)C1=O)c1ccncc1 (stereo not given),0.9,-2,0.4,60*,10,-14
O=C(NCCc1ccccc1)C1CCN(S(=O)(=O)c2cccs2)CC1,0.8,-7,0.8,17,16,-3
Cc1cc(OC(=O)c2ccc(S(=O)(=O)N(C)C)cc2)cc(=O)o1,1,-3,1,-4,4,-14
Cc1ccc(C(=O)Nc2sc3c(c2C(=O)NCc2ccco2)CCCC3)cc1,0.9,-3,0.3,65*,8,.
COC(=O)C1=C(C)Nc2nnnn2C1c1cccs1 (stereo not given),0.9,8,0.7,34,12,-8
CCOC(=O)c1cnc(SC)nc1Oc1cccc(NC(=O)c2cccc(Cl)c2Cl)c1,0.9,-29,0.3,74*,14,.
Cc1ccccc1-n1c(-c2ccncc2)n[nH]c1=S,0.5,.,0.7,29,54*,4
CC(=NCc1ccco1)c1c(C)[nH]n(-c2nc3ccccc3s2)c1=O,1,0,0.9,10,2,-15
Cc1cc2c(N=O)c(NO)ccc2[nH]1,0.7,48,0.5,46,26,-7
COc1ccccc1NC(=O)NCCN1C(=O)C2C3C=CC(C3)C2C1=O (stereo not given),0.3,-9,1,3,66*,-7
CCCc1nc2ccccc2n1CCOC,1,4,1,4,4,.
Cc1noc(C)c1COc1ccc(C(=O)OCC(=O)Nc2ccc3ccccc3c2)cc1,0.4,-28,0.1,88*,65*,.
O=C1CSC(c2ccccc2)N1c1nnc(C23CC4CC(CC(C4)C2)C3)s1 (stereo not given),0.9,1,0.9,14,14,.
CCOC(=O)C1C(=O)NC(N2CCCCC2)=NC1c1ccco1 (stereo not given),1.2,2,1.1,-11,-22,-12
CC(=O)Nc1ccc(S(=O)(=O)Nc2nnc(C(C)(C)C)s2)cc1,0.9,-11,0.9,9,10,.
O=C(Nc1ccccc1)c1n[nH]c(Cn2cncn2)n1,1,-2,1,-2,1,.
Cc1cc(N2CC(=O)N(CCc3ccccc3)C(=O)C2)n2ncnc2n1,1.1,5,1,2,-7,.
Cc1ccc(C(=O)NCc2cccs2)cc1S(=O)(=O)N1CCCCC1,0.6,3,0.4,56*,38,-10
Fc1ccc(-n2nnnc2-c2cnc(-c3cccs3)nc2C(F)(F)F)cc1,0.7,-7,0.1,86*,34,.
Cc1ccc(S(=O)(=O)/N=C(\CSC(N)=O)Nc2ccccc2)cc1,0.8,0,1.9,-87,21,.
SMILES,CYP2C19 act,E coli WT exp,CYP2C9 activ,CYP2C9 inh,CYP2C19 inhib,Ecoli tolC
CCOC(=O)N1CCN(C(=O)CSc2nc3c(cnn3-c3ccccc3)c(=O)[nH]2)CC1,0.8,-4,0.3,67*,22,-5
Cn1c(=O)[nH]c(=O)c2c1nc(Br)n2CCSc1nc2ccccc2o1,0.8,1,0.8,23,24,0
O=C(CN1CCOCC1)Nc1ccc(S(=O)(=O)NC2CCCCC2)cc1,0.8,0,0.8,17,20,0
O=C(CCCc1ccccc1)Nc1cccc2c1CCCC2,1,2,2.6*,-157,-1,.
Clc1ccc(-n2c(SC/C=C/c3ccccc3)nnc2-c2cccnc2)cc1,0.4,-18,0.7,34,56*,.
CCN(CC)CCN=C1CCCc2ccccc2N1,1,-5,0.9,9,5,-8
CCCCN(C(=O)NC(=O)Nc1nc2ccc(OC)cc2s1)S(C)(=O)=O,1,-9,0.8,16,3,-9
O=C(O)CC(=O)Nc1cc(Cl)ccc1O,1,1,0.8,15,-1,.
Cc1nc(SCC(=O)c2ccc(Cl)s2)c2oc3ccccc3c2n1,0.8,-6,0.8,22,24,.
COCCCNC(=O)c1ccc(N(C)S(=O)(=O)c2ccc(OC)cc2)cc1,0.9,7,0.3,70*,12,3
O=C(O)C1CC(=O)N(c2ccc(OCc3c(F)cccc3Cl)cc2)C1 (stereo not given),1,-8,0.9,7,-2,-6
CN1CCN(C(=O)CSc2nc(-c3ccncc3)ccc2C#N)CC1,0.9,-2,1,2,6,5
Cc1sc2ncnc(SCC(=O)NNC(=O)COc3cccc4ccccc34)c2c1C,1.1,-8,1.4,-38,-9,.
O=S(=O)(NCC1CCCO1)c1cc(Br)c(Br)s1 (stereo not given),0.3,6,2*,-97,66*,-3
CCN(CC)S(=O)(=O)c1cccc(S(=O)(=O)c2cccc(S(=O)(=O)N(CC)CC)c2)c1,0.1,.,0.3,70*,91*,24
O=C(CN1CCN(CC(=O)c2ccc(F)cc2)CC1)Nc1ccccc1Cl,0.7,-1,0.8,25,26,1
CC(C)C(=O)Nc1ccc2c(c1)nc(CCN1CCN(C)CC1)n2C,1.1,3,1.1,-8,-7,.
O=C(CN1CCN(Cc2ccccc2)CC1)N1CCCc2c1c(=O)oc1ccc(O)cc21,0.9,-15,1,-5,10,24
O=C(Nc1ccc(Br)cc1)c1cccnc1N1CCCCC1,0.6,-5,0.1,86*,37,.
Cc1noc(C)c1C(=O)N1CCCc2ccccc21,0.8,-6,1,4,18,.
Nc1nc(SCC(=O)OCc2ccccc2)[nH]c(=O)c1NC(=O)c1ccco1,1.2,5,1.1,-13,-21,-3
N#Cc1cc(C#N)c(N2CCN(c3cccc(Cl)n3)CC2)nc1N,0,7,0.6,36,98*,.
CCN(C(=O)COc1cc(=O)n(C)c2ccccc12)c1cccc(Cl)c1,0.3,11,1.6,-57,69*,15
